The source of these data is ChEMBL document CHEMBL1833887, “Synthesis and evaluation of 7-substituted 4-aminoquinoline analogues for antimalarial activity” (J Med Chem, 2011).

Values after ≈ are worked out from the molar mass of the structure shown.

A short description of data set [1]: Solubility of the compound at pH 7.4 after 18 hrs by UV spectroscopic analysis. The data set is classed as physicochemical. Particulars: buffer. Summed up:
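Kinetic solubility. A 10 mM stock is diluted 1:100 into PBS pH 7.4 and incubated 18 h at room temperature, then filtered; the filtrate is mixed 1:1 with 1-propanol. UV spectrum (250–500 nm) compared by AUC with a 1-propanol/PBS reference. Single experiment in triplicate.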

Data set [2] in a line: Permeability of the compound at pH 7.4 after 30 mins by PAMPA. The data set is classed as ADME. The note with it: read-out: permeability. In outline:
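PAMPA at pH 7.4. A 10 mM DMSO stock is diluted into system solution buffer; its UV spectrum serves as reference. Membrane painted with GIT lipid, acceptor chamber holds acceptor solution buffer. Sandwich stirred for 30 min, aqueous boundary layer set to 40. Donor and acceptor UV spectra read at 250–500 nm. Permeability coefficient from the AUCs of reference, donor and acceptor. Single experiment in triplicate.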
(The PAMPA barrier holds no transporters, so it reflects passive diffusion.)

Data set [3] is described as follows: Dissociation constant, pKa of the compound. The data set is classed as physicochemical.
For data set [4], the system named is Plasmodium falciparum. Description: Antimalarial activity against chloroquine-sensitive Plasmodium falciparum 3D7 infected in human erythrocytes assessed as reduction in parasitemia after 72 hrs by spectrophotometry. The data set is classed as functional, organism-based. The note with it: 3D7, 72 h.
Data set [5] deals with Plasmodium falciparum. Description: Antimalarial activity against chloroquine-resistant Plasmodium falciparum K1 infected in human erythrocytes assessed as reduction in parasitemia after 72 hrs by spectrophotometry. The data set is classed as functional, organism-based. The note with it: K1, 72 h.
For data set [6], the system named is Plasmodium falciparum. Description: Ratio of EC50 for chloroquine-resistant Plasmodium falciparum K1 infected in human erythrocytes to EC50 for chloroquine-sensitive Plasmodium falciparum 3D7 infected in human erythrocytes. The data set is classed as functional.
Data set [7] concerns HepG2. Put plainly: Cytotoxicity against human HepG2 cells assessed as intracellular ATP level after 72 hrs by Celltiter-Glo luminescent assay. The note with it: HepG2, 72 h. The data set is classed as cell-based.
Data set [8] is described as follows: Ratio of EC50 for human HepG2 cells to EC50 for Plasmodium falciparum 3D7 infected in human erythrocytes.
Data set [9] can be described thus: Ratio of EC50 for human HepG2 cells to EC50 for Plasmodium falciparum K1 infected in human erythrocytes.

Regarding `COc1cccc(CNCCCNc2ccnc3cc(-c4ccccc4)ccc23)c1O`, the solubility – broadly, the concentration that dissolves in the medium under given conditions – at 18 h in data set [1] came to 32 µM (≈ 13.2 µg/mL). Also, the Papp at 0.5 h in data set [2] came out at 237 ×10⁻⁶ cm/s. In addition, the pKa (as a rule, the pH at which an ionisable group is half protonated) in [3] came out at 9.47. In addition, the results for the 50% effective concentration (EC50) in data set [4], in data set [5] and in [7] were 9 nM, 1940 nM and 3210 nM, respectively. The “Ratio EC50” value came out at 212.7 in [6], 353 in data set [8] and 1.7 in data set [9].

On to `COc1ccc(F)cc1CNCCCNc1ccnc2cc(-c3ccc(C(C)(C)C)cc3)ccc12`, for which the concentration in solution in data set [1] (solubility at 18 h) was 32 µM (≈ 15.1 µg/mL). Also, the Papp at 0.5 h in data set [2] is 237 ×10⁻⁶ cm/s. The molecule further returned a pKa in data set [3] of 9.47. Moreover, the half-maximal effective concentration (EC50) (in general, the concentration at which the effect is half-maximal) in [4] came to 144 nM; in data set [5], 1590 nM; in data set [7] it was 620 nM. The results for the “Ratio EC50” value in [6], in data set [8] and in data set [9] were 11, 4.3 and 0.4, respectively.

The molecule `Cc1cc(C)cc(Cc2ccc3c(NCCCNCc4ccc5c(c4)OCO5)ccnc3c2)c1` registered a solubility at 18 h in [1] of 4.2 µM (≈ 1.91 µg/mL). In data set [2], the Papp at 0.5 h turned out to be 23 ×10⁻⁶ cm/s. Besides, in data set [3], the pKa stood at 9.47. For the same molecule, the results for the EC50 in [4], in data set [5] and in [7] were 41 nM, 1040 nM and 2250 nM, respectively. The figures for the “Ratio EC50” value in [6], in [8] and in data set [9] were 25.6, 55.5 and 2.2, respectively.

For the molecule `CC(C)Cc1ccc2c(NCCCNCc3ccco3)ccnc2c1`, the solubility at 18 h in data set [1] stood at 4.2 µM (≈ 1.42 µg/mL). For the same molecule, in data set [2], the Papp at 0.5 h worked out at 23 ×10⁻⁶ cm/s. In addition, the pKa in data set [3] was found to be 9.47. The half-maximal effective concentration (EC50) in data set [4] amounted to 581 nM; in [5], 4500 nM; in [7], 16000 nM. Moreover, the “Ratio EC50” value in data set [6] was determined as 7.7; in data set [8], 27.5; in data set [9], 3.6.

Consider `COc1ccc(F)cc1CNCCCNc1ccnc2cc(CC(C)C)ccc12`, for which the concentration in solution in data set [1] (solubility at 18 h) came to 4.2 µM (≈ 1.66 µg/mL). In addition, the Papp at 0.5 h in data set [2] worked out at 23 ×10⁻⁶ cm/s. This molecule displayed a pKa in [3] of 9.47. In addition, the EC50 in data set [4] amounted to 89 nM; in data set [5], 2120 nM; in [7], 2900 nM. For the same molecule, the “Ratio EC50” value in [6] turned out to be 23.9; in [8], 32.7; in data set [9] it was 1.4.

`c1ccc(-c2ccc3c(NCCCNCc4ccc5c(c4)OCO5)ccnc3c2)cc1` had a solubility at 18 h in [1] of 32 µM (≈ 13.2 µg/mL). The Papp at 0.5 h in [2] stood at 237 ×10⁻⁶ cm/s. The pKa in [3] was 9.47. Moreover, the concentration for a half-maximal effect (EC50) in data set [4] was 17 nM; in data set [5], 29 nM; in data set [7] it was 4070 nM. Also, the “Ratio EC50” value is on record as 1.7 in [6], 234 in [8] and 138.9 in data set [9].

For the molecule `CC(C)(C)c1ccc(Oc2ccc3c(NCCCNCc4ccc5c(c4)OCO5)ccnc3c2)cc1`, the solubility at 18 h in [1] worked out at 14.5 µM (≈ 7.01 µg/mL). Besides, the Papp at 0.5 h in data set [2] stood at 317 ×10⁻⁶ cm/s. The molecule also displayed a pKa in data set [3] of 9.28. Besides, the EC50 in data set [4] turned out to be 137 nM; in [5], 2450 nM; in data set [7], 900 nM. For the same molecule, the “Ratio EC50” value in data set [6] is given as 17.9; in data set [8], 7; in data set [9], 0.4.

For `COc1ccc(F)cc1CNCCCNc1ccnc2cc(Cc3ccc(F)cc3Cl)ccc12`, the solubility at 18 h in data set [1] was found to be 4.2 µM (≈ 2.02 µg/mL). Also, the Papp at 0.5 h in data set [2] stood at 23 ×10⁻⁶ cm/s. This molecule also gave a pKa in [3] of 9.47. Moreover, the figures for the concentration for a half-maximal effect (EC50) in [4], in data set [5] and in data set [7] were 208 nM, 1110 nM and 2460 nM, respectively. In addition, the “Ratio EC50” value in [6] was 5.4; in data set [8] it was 11.8; in [9], 2.2.

`Fc1ccc(Cc2ccc3c(NCCCNCc4ccco4)ccnc3c2)cc1`: the solubility at 18 h in [1] worked out at 4.2 µM (≈ 1.64 µg/mL). Besides, the Papp at 0.5 h in data set [2] was found to be 23 ×10⁻⁶ cm/s. In data set [3], this molecule came in with a pKa of 9.47. Further, the EC50 in [4] was 57 nM; in data set [5], 1660 nM; in data set [7], 5600 nM. The figures for the “Ratio EC50” value in data set [6], in [8] and in data set [9] were 28.9, 97.5 and 3.4, respectively.
